Reference: publication PMC6525002 (Cancer Management and Research, 2019)
“Also recorded” adds a separate entry of the source.

Columns and labels:
[1] = tested on: patients with advanced NSCLC and EGFR gene mutations; test: Phase Ib safety and toxicity; format: in vivo, human
In short: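 3+3 dose escalation (modified Fibonacci) of oral test compound, 100–650 mg flat doses twice daily for 28 days. Safety population was all patients dosed at least once. AEs were graded by NCI CTCAE v4.0. Haematology, liver and renal labs were taken predose on Days 1, 8, 15, 22 and 29, plus ECG, echocardiography and chest X-ray. MTD was defined by >1 DLT per dose level.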

[2] = tested on: human A431 tumor cells; settings: in vitro, cells with high expression of EGFR; cited from earlier work

In the case of simotinib, the Aminotransferase elevation ([1]; 100 mg twice daily, N=2) is reported as 0 n (%), the Bilirubin elevation ([1]; 100 mg twice daily, N=2) is reported as 0 n (%) and the Diarrhea ([1]; 100 mg twice daily, N=2) is reported as 0 n (%). For the same substance, the Erythrocyte reduction ([1]; 100 mg twice daily, N=2) was 0 n (%), the Fatigue ([1]; 100 mg twice daily, N=2) was 2 (100) n (%) and the Neutropenia ([1]; 100 mg twice daily, N=2) was 0 n (%). For the same substance, the Pruritus ([1]; 100 mg twice daily, N=2) was 2 (100) n (%), the Rash ([1]; 100 mg twice daily, N=2) was 1 (50.0) n (%) and the Aminotransferase elevation ([1]; 200 mg twice daily, N=3) was 0 n (%). The Bilirubin elevation ([1]; 200 mg twice daily, N=3) was 2 (66.7) n (%), the Diarrhea ([1]; 200 mg twice daily, N=3) was 3 (100) n (%) and the Erythrocyte reduction ([1]; 200 mg twice daily, N=3) was 1 (33.3) n (%). For the same substance, the Fatigue ([1]; 200 mg twice daily, N=3) was 1 (33.3) n (%), the Neutropenia ([1]; 200 mg twice daily, N=3) was 3 (100) n (%) and the Pruritus ([1]; 200 mg twice daily, N=3) was 2 (66.7) n (%). For the same substance, the Rash ([1]; 200 mg twice daily, N=3) was 2 (66.7) n (%), the Aminotransferase elevation ([1]; 300 mg twice daily, N=3) was 1 (33.3) n (%) and the Bilirubin elevation ([1]; 300 mg twice daily, N=3) was 2 (66.7) n (%). The Diarrhea ([1]; 300 mg twice daily, N=3) was 3 (100) n (%), the Erythrocyte reduction ([1]; 300 mg twice daily, N=3) was 0 n (%) and the Fatigue ([1]; 300 mg twice daily, N=3) was 2 (66.7) n (%). The Neutropenia ([1]; 300 mg twice daily, N=3) was 1 (33.3) n (%), the Pruritus ([1]; 300 mg twice daily, N=3) was 1 (33.3) n (%) and the Rash ([1]; 300 mg twice daily, N=3) was 0 n (%). The “death during the treatment phase” value ([1]; 400 mg dose) was 1 patient, the “patients with at least 1 study drug-related AE” value ([1]; 400 mg dose group) was 86.7% and the Aminotransferase elevation ([1]; 400 mg twice daily, N=15) was 2 (13.3) n (%). For the same substance, the Bilirubin elevation ([1]; 400 mg twice daily, N=15) was 1 (6.7) n (%), the Diarrhea ([1]; 400 mg twice daily, N=15) was 7 (46.7) n (%) and the Erythrocyte reduction ([1]; 400 mg twice daily, N=15) was 4 (26.7) n (%). The Fatigue ([1]; 400 mg twice daily, N=15) was 2 (13.3) n (%), the Neutropenia ([1]; 400 mg twice daily, N=15) was 3 (20.0) n (%) and the Pruritus ([1]; 400 mg twice daily, N=15) was 4 (26.7) n (%). The Rash ([1]; 400 mg twice daily, N=15) was 2 (13.3) n (%), the “patients with at least 1 study drug-related AE” value ([1]; 500 mg dose group) was 91.7% and the “AEs of grade ≥3” value ([1]; 500 mg group) was 3 patients. For the same substance, the Aminotransferase elevation ([1]; 500 mg twice daily, N=12) was 2 (16.7) n (%), the Bilirubin elevation ([1]; 500 mg twice daily, N=12) was 2 (16.7) n (%) and the Diarrhea ([1]; 500 mg twice daily, N=12) was 7 (58.3) n (%). For the same substance, the Erythrocyte reduction ([1]; 500 mg twice daily, N=12) was 2 (16.7) n (%), the Fatigue ([1]; 500 mg twice daily, N=12) was 3 (25.0) n (%) and the Neutropenia ([1]; 500 mg twice daily, N=12) was 2 (16.7) n (%). The Pruritus ([1]; 500 mg twice daily, N=12) was 1 (8.3) n (%), the Rash ([1]; 500 mg twice daily, N=12) was 9 (75.0) n (%) and the Aminotransferase elevation ([1]; 650 mg twice daily, N=6) was 3 (50.0) n (%). The Bilirubin elevation ([1]; 650 mg twice daily, N=6) was 0 n (%), the Diarrhea ([1]; 650 mg twice daily, N=6) was 3 (50.0) n (%) and the Erythrocyte reduction ([1]; 650 mg twice daily, N=6) was 2 (33.3) n (%). For the same substance, the Fatigue ([1]; 650 mg twice daily, N=6) was 0 n (%), the Neutropenia ([1]; 650 mg twice daily, N=6) was 2 (33.3) n (%) and the Pruritus ([1]; 650 mg twice daily, N=6) was 0 n (%). The Rash ([1]; 650 mg twice daily, N=6) was 3 (50) n (%), the “patients with at least 1 study drug-related AE” value ([1]; 100, 200, 300, and 650 mg dose groups) was “all patients” and the tolerability ([1]; 100 to 650 mg twice daily) was “well tolerated”. The “dose-limiting toxicity (DLT)” value ([1]; 100 to 650 mg twice daily, 28 days) was “no dose-limiting toxicities; also recorded: No DLT was observed”, the Aminotransferase elevation ([1]; Total N=41) was 8 (19.5) n (%) and the Bilirubin elevation ([1]; Total N=41) was 7 (17.1) n (%). The Diarrhea ([1]; Total N=41) was 23 (56.1) n (%), the Erythrocyte reduction ([1]; Total N=41) was 9 (22.0) n (%) and the Fatigue ([1]; Total N=41) was 10 (24.4) n (%). For the same substance, the Neutropenia ([1]; Total N=41) was 11 (26.8) n (%), the Pruritus ([1]; Total N=41) was 10 (24.4) n (%) and the Rash ([1]; Total N=41) was 17 (41.5) n (%). For the same substance, the “AEs of grade ≥3, patients” value ([1]; all doses, 7 of 41 patients) was 17.1%, the “patients with at least one study drug-related AE” value ([1]; all doses, 38 of 41 patients) was 92.7% and the “patients with at least one AE” value ([1]; all doses, 39 of 41 patients) was 95.1%. The “anemia, frequency” value ([1]; all doses, 41 patients) was 22.0%, the “diarrhea, frequency” value ([1]; all doses, 41 patients) was 56.1% and the “fatigue, frequency” value ([1]; all doses, 41 patients) was 24.4%. For the same substance, the “increased level of aminotransferase, frequency” value ([1]; all doses, 41 patients) was 19.5%, the “increased level of bilirubin, frequency” value ([1]; all doses, 41 patients) was 17.1% and the “neutropenia, frequency” value ([1]; all doses, 41 patients) was 26.8%. The “pruritus, frequency” value ([1]; all doses, 41 patients) was 24.4%, the “rash, frequency” value ([1]; all doses, 41 patients) was 41.5% and the “maximum tolerated dose (MTD)” value ([1]; doses of up to 650 mg twice daily) was “not found; also recorded: not reached”. The “patients who discontinued the study” value ([1]; one patient, 500 mg) was 2.4% and the “inhibition of growth of human A431 tumor cells” value [2] was “inhibits in a dose-dependent manner”.
